# Measured values collected from several papers.
Compound,cell line,test,conditions,IC50 [µM]
COc1ccc(NC(=O)C2=C(C)NC(C)=C(C(=O)Nc3ccc(OC)cc3OC)C2c2cccc(Cl)c2)c(OC)c1,Vero,"cell growth or viability, MTT",,67.5
COc1cc2c3c(n(CCCNC(C)C)c(=O)c2cc1OC)-c1nc2c(cc1C3=O)OCO2,HL-60,"cell growth or viability, MTS",72 h,0.328
COc1cc(NC(=O)c2ccccn2)ccc1S(N)(=O)=O,RAW264.7,"cell growth or viability, MTT",48 h,> 100
COc1ccc(NC(=O)C2=C(C)NC(C)=C(C(=O)Nc3ccc(OC)cc3OC)C2c2ccc(O)cc2)c(OC)c1,Vero,"cell growth or viability, MTT",,70.3
CC(C)Oc1ccc(S(=O)(=O)c2ccc(Oc3cc(OCC(N)=O)c(C(=O)C(Cl)Cl)cc3[N+](=O)[O-])cc2)cc1,NCI-H1299,"cell growth or viability, MTT",72 h,0.31
CCOc1ccc(C(=O)Nc2ccc(S(N)(=O)=O)c(OC)c2)cc1,RAW264.7,"cell growth or viability, MTT",48 h,> 100
C#CCOc1ccc(/C=C/c2cc(OC)cc(OC)c2-c2cnnn2C(=O)NCCC)cc1,RAW264.7,"NO release, inhibitor, Griess","24 h, LPS-stimulated",0.7
COc1cc2c(NC3CCN(CCCC(=O)NCCCCCCCCCCCC(=O)N[C@H](C(=O)N4C[C@H](O)C[C@H]4C(=O)NCc4ccc(-c5scnc5C)cc4)C(C)(C)C)CC3)nc(N3CCC(F)(F)CC3)nc2cc1OCCCN1CCCC1,22Rv1,"cell growth or viability, CCK-8",7 days,4.1
CC#CCOc1ccc(/C=C/c2cc(OC)cc(OC)c2-c2cnnn2C(=O)NCCc2ccccc2)cc1,RAW264.7,"NO release, inhibitor, Griess","24 h, LPS-stimulated",6.1
CC(C)c1ccccc1[C@@H]1CCCN1C1CC2(CCN(c3ccc(C(=O)NS(=O)(=O)c4ccc(NC[C@H]5CC[C@](C)(O)CC5)c([N+](=O)[O-])c4)c(Oc4cnc5[nH]ccc5c4)c3)CC2)C1,HL-60,"cell growth or viability, ATP luminescence",48 h,0.381
C=C(F)C(=O)N1CCN(c2nc(OC[C@@H]3CCCN3C)nc3c2CCN(c2cccc4cccc(Cl)c24)C3)C[C@@H]1CC#N,Lu-65,"cell growth or viability, ATP luminescence",3D culture,0.00188
C#CCOc1ccc(/C=C/c2cc(OC)cc(OC)c2-c2cnnn2C(=O)NCC)cc1,RAW264.7,"NO release, inhibitor, Griess","24 h, LPS-stimulated",10.6
CC1(C)CCC(CN2CCN(c3ccc(C(=O)NS(=O)(=O)c4ccc(NCC5CCOCC5)c([N+](=O)[O-])c4)c(Oc4cnc5[nH]ccc5c4)c3)CC2)=C(c2ccc(Cl)cc2)C1,Maver1,"cell growth or viability, ATP luminescence",48 h,0.0065
COc1cc(NC(=O)c2cccc(C)c2)ccc1S(N)(=O)=O,RAW264.7,"cell growth or viability, MTT",48 h,> 100
CCNCCCn1c2c(c3cc(OC)c(OC)cc3c1=O)C(=O)c1cc3c(nc1-2)OCO3,HL-60,"cell growth or viability, MTS",72 h,0.27
C#CCOc1ccc(/C=C/c2cc(OC)cc(OC)c2-c2cnnn2C(=O)NCCc2ccccc2)cc1,RAW264.7,"NO release, inhibitor, Griess","24 h, LPS-stimulated",11.7
COc1cc(NC(=O)c2ccccc2[N+](=O)[O-])ccc1S(N)(=O)=O,RAW264.7,"cell growth or viability, MTT",48 h,> 100
